Measured values from ChEMBL document CHEMBL1149217, “3-trifluoromethyl-4-nitro-5-arylpyrazoles are novel K(ATP) channel agonists” (Bioorg Med Chem Lett, 2004).

Columns and labels:
[1] = target: T1, Sulfonylurea receptor 1, Kir6.2 (Homo sapiens) (UniProt Q14654+Q09428); experiment: Percent maximal agonist response of human KATP (SUR1/Kir6.2) channel expressed in Xenopus oocytes; assay type: functional, cell-based; conditions: Oocyte
How it was run: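 ATP-sensitive K+ currents were recorded by excised-patch clamp from inside-out macropatches pulled from Xenopus oocytes expressing human SUR1/Kir6.2. Compounds were tested across a dose range to give dose–response curves. […] Values are means of 3-6 experiments.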

[2] = target: Sulfonylurea receptor 1, Kir6.2 (Homo sapiens, UniProt Q09428+Q14654); experiment: […] of human KATP (SUR1/Kir6.2) channel expressed in Xenopus oocytes; assay type: functional, cell-based, Oocyte
Sulfonylurea receptor 1, Kir6.2, sequence (Q14654 whole entry): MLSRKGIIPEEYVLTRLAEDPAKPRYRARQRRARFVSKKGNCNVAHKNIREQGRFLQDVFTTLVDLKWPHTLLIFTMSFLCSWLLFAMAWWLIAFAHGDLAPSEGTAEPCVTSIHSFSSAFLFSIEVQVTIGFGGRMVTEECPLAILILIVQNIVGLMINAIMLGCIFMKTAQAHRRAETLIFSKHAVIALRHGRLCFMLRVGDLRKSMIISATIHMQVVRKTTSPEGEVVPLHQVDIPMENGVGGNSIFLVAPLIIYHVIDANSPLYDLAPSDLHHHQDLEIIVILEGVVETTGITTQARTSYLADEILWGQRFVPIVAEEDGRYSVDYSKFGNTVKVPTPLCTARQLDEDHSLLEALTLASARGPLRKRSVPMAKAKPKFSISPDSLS
Sulfonylurea receptor 1, Kir6.2, sequence (Q09428 whole entry): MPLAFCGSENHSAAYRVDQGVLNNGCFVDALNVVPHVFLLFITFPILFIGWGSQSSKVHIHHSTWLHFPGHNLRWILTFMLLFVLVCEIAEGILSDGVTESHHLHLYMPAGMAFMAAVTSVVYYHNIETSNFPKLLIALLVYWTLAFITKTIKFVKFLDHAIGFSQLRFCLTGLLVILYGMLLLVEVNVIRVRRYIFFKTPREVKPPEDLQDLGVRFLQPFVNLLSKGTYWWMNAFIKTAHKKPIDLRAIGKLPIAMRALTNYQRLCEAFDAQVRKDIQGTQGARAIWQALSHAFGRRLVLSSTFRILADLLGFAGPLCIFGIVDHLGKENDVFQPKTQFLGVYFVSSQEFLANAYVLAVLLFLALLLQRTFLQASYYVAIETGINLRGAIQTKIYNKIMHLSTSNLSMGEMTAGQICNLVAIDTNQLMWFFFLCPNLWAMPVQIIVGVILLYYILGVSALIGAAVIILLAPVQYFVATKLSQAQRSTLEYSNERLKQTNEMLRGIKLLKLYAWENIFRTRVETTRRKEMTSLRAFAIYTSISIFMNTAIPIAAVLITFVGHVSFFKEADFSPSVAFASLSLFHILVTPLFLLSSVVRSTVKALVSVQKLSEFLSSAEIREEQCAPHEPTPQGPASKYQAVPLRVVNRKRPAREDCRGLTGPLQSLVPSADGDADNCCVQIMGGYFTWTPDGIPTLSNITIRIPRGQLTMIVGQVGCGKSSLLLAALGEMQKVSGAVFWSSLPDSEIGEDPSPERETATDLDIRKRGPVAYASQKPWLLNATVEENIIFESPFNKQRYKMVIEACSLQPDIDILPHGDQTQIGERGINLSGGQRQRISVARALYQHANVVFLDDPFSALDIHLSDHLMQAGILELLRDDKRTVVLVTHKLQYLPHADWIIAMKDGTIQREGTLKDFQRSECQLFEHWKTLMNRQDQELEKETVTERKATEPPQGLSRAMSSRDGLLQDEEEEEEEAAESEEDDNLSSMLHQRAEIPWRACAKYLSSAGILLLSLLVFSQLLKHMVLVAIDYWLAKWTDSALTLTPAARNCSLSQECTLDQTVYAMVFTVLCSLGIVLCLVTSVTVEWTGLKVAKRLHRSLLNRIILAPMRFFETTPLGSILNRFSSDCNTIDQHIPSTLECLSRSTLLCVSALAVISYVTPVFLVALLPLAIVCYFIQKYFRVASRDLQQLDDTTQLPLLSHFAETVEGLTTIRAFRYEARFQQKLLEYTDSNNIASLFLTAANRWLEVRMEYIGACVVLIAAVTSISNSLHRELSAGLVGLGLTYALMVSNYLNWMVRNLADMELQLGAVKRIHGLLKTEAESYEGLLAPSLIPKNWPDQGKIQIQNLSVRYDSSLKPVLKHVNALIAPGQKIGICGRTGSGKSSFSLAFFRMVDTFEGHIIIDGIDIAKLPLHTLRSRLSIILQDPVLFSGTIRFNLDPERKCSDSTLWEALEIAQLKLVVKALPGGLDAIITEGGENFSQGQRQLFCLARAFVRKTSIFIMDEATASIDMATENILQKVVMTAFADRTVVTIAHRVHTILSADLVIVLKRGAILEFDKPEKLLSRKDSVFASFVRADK
How it was run: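 ATP-sensitive K+ currents were recorded by excised-patch clamp from inside-out macropatches pulled from Xenopus oocytes expressing human SUR1/Kir6.2. Values are means of 3-6 experiments.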

[3] = target: T1, Sulfonylurea receptor 1, Kir6.2 (Homo sapiens); experiment: Percent maximal agonist response of human KATP (SUR1/Kir6.2) channel expressed in Xenopus oocytes at 30 uM; assay type: functional, cell-based; conditions: Oocyte
How it was run: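 Inside-out macropatches were excised from Xenopus oocytes expressing human SUR1/Kir6.2, and ATP-sensitive K+ currents were recorded. […] Means of 3-6 experiments.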

Structure (SMILES)	Max response [1] [%]	EC50 [2] [nM]	Max response [3] [%]
O=[N+]([O-])c1c(C(F)(F)F)n[nH]c1-c1ccc(F)cc1F	113		
O=[N+]([O-])c1ccc(-c2[nH]nc(C(F)(F)F)c2[N+](=O)[O-])cc1	94	700	
O=[N+]([O-])c1c(C(F)(F)F)n[nH]c1-c1ccccc1		30000	38
O=[N+]([O-])c1c(-c2ccc(F)cc2F)n[nH]c1C(F)(F)F		1150	
O=[N+]([O-])c1c(C(F)(F)F)n[nH]c1-c1ccc(C(F)(F)F)cc1C(F)(F)F	197	540	
O=[N+]([O-])c1ccc(-c2noc(C(F)(F)F)c2[N+](=O)[O-])cc1		> 30000	
CC1=Nc2ccc(Cl)cc2S(=O)(=O)N1	100		
O=[N+]([O-])c1ccc(-c2cc(C(F)(F)F)[nH]n2)cc1		> 30000	8
